MrgX1 ag: activates human MrgX1 receptor signaling. 310,000 compounds, 0.44% hits. B-score at 10 µM. Q96LB2. AID 588627. MrgX1-HEK293 cells, Fluo-4 calcium fluorescence, agonist mode; hits give high values;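 active = calcium response B-score plate-corrected fluorescence ratio at least 3 library SD, with starting fluorescence B-score inside 5 SD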
Target sequence (Q96LB2 whole entry, looked up): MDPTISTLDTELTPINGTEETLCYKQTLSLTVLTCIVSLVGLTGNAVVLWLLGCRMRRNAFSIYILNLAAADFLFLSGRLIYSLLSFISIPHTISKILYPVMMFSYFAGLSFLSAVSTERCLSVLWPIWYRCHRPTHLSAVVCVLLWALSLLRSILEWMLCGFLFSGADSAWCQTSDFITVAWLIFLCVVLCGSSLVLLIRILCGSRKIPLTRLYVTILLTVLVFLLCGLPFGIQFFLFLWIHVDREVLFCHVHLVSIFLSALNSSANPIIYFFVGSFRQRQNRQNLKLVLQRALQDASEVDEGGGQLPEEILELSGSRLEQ
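System – MrgX1-expressing HEK293 cells · Incubation – cells plated overnight, dye loaded 0.5 h 37 °C, 0.5 h room temperature · Technique – kinetic Fluo-4 NW fluorescence of intracellular calcium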
MrgX1 PAM: allosterically activates human MrgX1 receptor signaling; Q96LB2; MrgX1-HEK293, Fluo-4 calcium flux, FDSS; hits give high values; B-score at 10 µM; 310,000 compounds, 0.63% hits;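 active = plate-corrected calcium response at least 3 library SD above typical, normal starting fluorescence, not activating the receptor alone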;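 also: compound read alongside a low EC10 to EC30 dose of BAM8-22 agonist; peak minus trough fluorescence over baseline measured at the second addition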
RGS4 block: inhibitors of human RGS4 | P49798 | HEK293 M3R/RGS4 inducible, Fluo-4 calcium flux; hits give high values; triggered by carbachol at its EC20 | B-score at 10 µM | 310,000 compounds, 0.45% hits;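 active = B-score, a plate-corrected calcium signal, over three deviations above library mean, with baseline fluorescence within five deviations of library mean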;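 also: RGS4 expression induced by doxycycline in cells with stable M3 receptor; B-score is computed from the integrated fluorescence ratio over baseline after carbachol; higher B-score means a larger calcium signal and so more RGS4 inhibition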
Target sequence (P49798 whole entry, looked up): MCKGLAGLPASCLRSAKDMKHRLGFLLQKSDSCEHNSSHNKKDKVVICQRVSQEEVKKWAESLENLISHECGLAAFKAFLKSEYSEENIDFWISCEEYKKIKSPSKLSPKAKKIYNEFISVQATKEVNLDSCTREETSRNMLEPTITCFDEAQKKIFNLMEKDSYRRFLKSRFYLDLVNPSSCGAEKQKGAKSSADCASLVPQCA
RGS4 act: RGS4 potentiation or activation; HEK293 M3R/inducible RGS4, carbachol calcium flux Fluo4; hits give low values; B-score at 10 µM; 310,000 compounds, 0.92% hits;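 active = B-score of the integrated calcium signal more than 4 SD below the library mean, with starting fluorescence not abnormally high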;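 also: negative B-score means reduced calcium response which marks RGS4 activation or potentiation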
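System: HEK293 FlpIn-TREx cells, stable M3R, doxycycline-inducible RGS4. Timing: overnight RGS4 induction, 30 min dye load 37 °C, 20 min compound RT. Also added: carbachol, ECmax concentration. Measured by: Fluo4 fluorescence kinetic imaging of calcium. Evaluation: integrated calcium ratio converted to B score.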
MrgX1 antag: human MrgX1 receptor antagonism, primary screen; Q96LB2; MRGX1-HEK293 calcium flux, Fluo-4, BAM8-22 antagonism; hits give low values; 310,000 compounds, 1.3% hits; B-score at 10 µM;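 active = calcium-response B-score plate-corrected more than 3 library SD below zero, starting fluorescence within 5 deviations, no agonist response on first addition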;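 also: peak minus trough fluorescence over baseline after final BAM8-22 challenge near maximal dose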
Starred values were filed as active, the others as inactive; ! = not active in a repeat. Only some compounds are listed: those with a hit (about 3.5% of all), similar ones and a draw of the others.

`Cc1c(NC(=O)Nc2ccc(Cl)cc2)c(=O)n(-c2ccccc2)n1C` gave MrgX1 ag inactive, MrgX1 PAM inactive, RGS4 block inactive, RGS4 act inactive and MrgX1 antag -5.9*.
`Cc1cc(/C=C2\SC(=S)NC2=O)c(C)n1-c1ccccc1` gave MrgX1 ag inactive, MrgX1 PAM inactive, RGS4 block inactive, RGS4 act inactive and MrgX1 antag inactive.
For O=C1/C(=C/c2ccccc2)CCC1C1CCCC1 (stereo not given) the results were MrgX1 ag inactive, MrgX1 PAM inactive, RGS4 block inactive, RGS4 act inactive and MrgX1 antag inactive.
For CC(C)Cc1ccc(/C=C/C(=O)NC2CC2)cc1 the results were MrgX1 ag inactive, MrgX1 PAM inactive, RGS4 block inactive, RGS4 act inactive and MrgX1 antag inactive.
`C(=N\c1nc2ccccc2[nH]1)/c1cccs1` gave MrgX1 ag 30*, MrgX1 PAM inactive, RGS4 block inactive, RGS4 act inactive and MrgX1 antag inactive.
`Cc1ccc(C(=O)c2ccc([N+](=O)[O-])cc2)cc1` gave MrgX1 ag inactive, MrgX1 PAM inactive, RGS4 block inactive, RGS4 act inactive and MrgX1 antag inactive.
For Cc1ccc(S(=O)(=O)N2[C@@H](c3ccccc3)C(C(=O)O)=CC[C@H]2c2ccc3c(c2)OCO3)cc1 the results were MrgX1 ag inactive, MrgX1 PAM 10* and MrgX1 antag inactive.
`CCOC(=O)CC1C(=O)NCCN1c1nc2ccc(C)cn2c(=O)c1/C=C1\SC(=S)N(C(C)CC)C1=O` (stereo not given) gave MrgX1 ag 108*, MrgX1 PAM inactive, RGS4 block inactive, RGS4 act inactive and MrgX1 antag inactive.
For CC1(C(=O)NC2CCCCCCC2)CCC(=O)N1Cc1cccs1 (stereo not given) the results were MrgX1 ag inactive, MrgX1 PAM inactive, RGS4 block inactive, RGS4 act inactive and MrgX1 antag inactive.
COc1ccccc1C1NC=C([N+](=O)[O-])C=C1[N+](=O)[O-] (stereo not given) was read as MrgX1 ag 29*, MrgX1 PAM inactive, RGS4 block inactive, RGS4 act inactive and MrgX1 antag inactive.
O=C(c1ccc([N+](=O)[O-])cc1)N(Cc1ccc(Cl)cc1)N1C(=O)CCCC1=O was read as MrgX1 ag 54*, MrgX1 PAM inactive, RGS4 block inactive, RGS4 act inactive and MrgX1 antag inactive.
CN(C(=O)/C=C/c1ccc2c(c1)OCO2)c1ccccc1 was read as MrgX1 ag inactive, MrgX1 PAM 9.1*, RGS4 block inactive, RGS4 act inactive and MrgX1 antag inactive.
Screening CN(C)c1ccc(/C=C2\SC(=S)N(Nc3ncc(C(F)(F)F)cc3Cl)C2=O)cc1 returned MrgX1 ag inactive, MrgX1 PAM 13*, RGS4 block inactive, RGS4 act inactive and MrgX1 antag inactive.
`CC(C)(C)C(=O)O/N=C(\N)c1c(Cl)cccc1Cl` gave MrgX1 ag inactive, MrgX1 PAM inactive, RGS4 block inactive, RGS4 act -9.1* and MrgX1 antag inactive.
Screening C=CCN(CC=C)C(=S)NC(=O)/C=C/c1ccc(OC)cc1 returned MrgX1 ag inactive, MrgX1 PAM 8.9*, RGS4 block inactive, RGS4 act inactive and MrgX1 antag inactive.
For COc1ccc(N=C2CC(C)(C)CC(=O)/C2=C(/O)c2ccccc2)cc1 the results were MrgX1 ag inactive, MrgX1 PAM inactive, RGS4 block inactive, RGS4 act inactive and MrgX1 antag inactive.
Cc1ccc(S(=O)(=O)N2CCC(C(=O)OCC(=O)N(C)C3CCS(=O)(=O)C3)CC2)cc1C (stereo not given) was read as MrgX1 ag inactive, MrgX1 PAM inactive, RGS4 block inactive, RGS4 act inactive and MrgX1 antag inactive.
For CC(OC(=O)c1ccccc1Br)C(=O)Nc1nc(-c2cccc([N+](=O)[O-])c2)cs1 (stereo not given) the results were MrgX1 ag inactive, MrgX1 PAM inactive, RGS4 block inactive, RGS4 act inactive and MrgX1 antag -5.5*.
`Cc1ccc2oc(-c3cccc(NC(=S)NC(=O)c4cccs4)c3)nc2c1` gave MrgX1 ag inactive, MrgX1 PAM inactive, RGS4 block inactive, RGS4 act inactive and MrgX1 antag inactive.
For CCCCN(C(=O)C(C)Oc1cccc(Cl)c1)c1c(N)n(CCC)c(=O)[nH]c1=O (stereo not given) the results were MrgX1 ag inactive, MrgX1 PAM inactive, RGS4 block inactive, RGS4 act inactive and MrgX1 antag -5.1*.
For CSc1nnc(C)c(/C=C/Nc2ccc(F)cc2F)n1 the results were MrgX1 ag inactive, MrgX1 PAM inactive, RGS4 block inactive, RGS4 act inactive and MrgX1 antag inactive.
CC(=O)c1ccc(OCCCN2CCCCC2)cc1 was read as MrgX1 ag inactive, MrgX1 PAM inactive, RGS4 block inactive, RGS4 act inactive and MrgX1 antag inactive.
For O=c1ccnc(Sc2ncccc2[N+](=O)[O-])[nH]1 the results were MrgX1 ag inactive, MrgX1 PAM inactive, RGS4 block inactive, RGS4 act inactive and MrgX1 antag -5*.
COc1ccc(N=c2ssnc2Cl)cc1 was read as MrgX1 ag 27*, MrgX1 PAM inactive, RGS4 block inactive, RGS4 act inactive and MrgX1 antag inactive.
CCCCCCNCC(=O)N1CCC(Cc2ccccc2)CC1 was read as MrgX1 ag inactive, MrgX1 PAM inactive, RGS4 block inactive, RGS4 act inactive and MrgX1 antag inactive.
For COc1ccc(N2C(=O)CSC2c2ccc3c(c2)OCO3)c(OC)c1 (stereo not given) the results were MrgX1 ag inactive, MrgX1 PAM inactive, RGS4 block inactive, RGS4 act inactive and MrgX1 antag inactive.
Screening CCc1ccc2c(c1)c(N=NC1=NC(=O)CS1)c(O)n2CC returned MrgX1 ag inactive, MrgX1 PAM inactive, RGS4 block 5*, RGS4 act inactive and MrgX1 antag inactive.
`COc1cccc(-c2nn(C)c3sc(C(=O)N4CCN(c5ccccn5)CC4)cc23)c1` gave MrgX1 ag inactive, MrgX1 PAM inactive, RGS4 block inactive, RGS4 act -11* and MrgX1 antag inactive.
COc1cccc(/C=C/c2n[nH]c(=O)c(C#N)c2C)c1 was read as MrgX1 ag inactive, MrgX1 PAM inactive, RGS4 block inactive, RGS4 act inactive and MrgX1 antag inactive.
